30 molecules from ChEMBL document CHEMBL1154678, “beta-Lactams derived from a carbapenem chiron are selective inhibitors of human fatty acid amide hydrolase versus human monoacylglycerol lipase” (J Med Chem, 2009) can be followed below.

A word on the IC50: it is the midpoint of a concentration-inhibition curve. As usually defined, the inhibition is the relative decrease from the control value, in per cent. In general, Vmax refers to the rate approached at saturating substrate.

For series [1], the target named is T1, Fatty-acid amide hydrolase 1 (Homo sapiens, UniProt O00519).
T1 sequence (O00519 whole entry): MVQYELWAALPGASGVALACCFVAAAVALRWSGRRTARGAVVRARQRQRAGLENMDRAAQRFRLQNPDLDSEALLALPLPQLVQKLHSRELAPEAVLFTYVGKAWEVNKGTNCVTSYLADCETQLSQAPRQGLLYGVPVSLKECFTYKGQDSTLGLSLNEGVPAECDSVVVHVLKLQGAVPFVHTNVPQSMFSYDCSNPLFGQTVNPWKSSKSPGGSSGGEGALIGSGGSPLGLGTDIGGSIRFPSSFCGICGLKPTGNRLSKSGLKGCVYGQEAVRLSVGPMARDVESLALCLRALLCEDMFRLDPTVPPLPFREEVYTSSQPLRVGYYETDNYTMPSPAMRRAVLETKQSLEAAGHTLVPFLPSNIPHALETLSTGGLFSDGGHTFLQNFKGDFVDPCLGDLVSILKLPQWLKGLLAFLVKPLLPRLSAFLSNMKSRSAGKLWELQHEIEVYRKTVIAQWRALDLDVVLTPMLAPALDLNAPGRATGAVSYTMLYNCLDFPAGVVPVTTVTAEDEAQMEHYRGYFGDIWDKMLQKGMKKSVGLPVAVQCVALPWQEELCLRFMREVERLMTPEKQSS
In words: Inhibition of human recombinant FAAH using [3H]anandamide by competitive hydrolysis assay. The essentials: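 Compounds were added in DMSO, with DMSO alone as control, plus [3H]-AEA at 2 μM final, 37 °C for 10 min. The reaction was stopped on ice with cold chloroform/methanol (1:1), and the aqueous phase was counted by LSC with the buffer-only blank subtracted. IC50 is the mean of three independent experiments.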

Series [2] deals with T2, Monoglyceride lipase (Homo sapiens) (UniProt Q99685).
T2 sequence (whole entry): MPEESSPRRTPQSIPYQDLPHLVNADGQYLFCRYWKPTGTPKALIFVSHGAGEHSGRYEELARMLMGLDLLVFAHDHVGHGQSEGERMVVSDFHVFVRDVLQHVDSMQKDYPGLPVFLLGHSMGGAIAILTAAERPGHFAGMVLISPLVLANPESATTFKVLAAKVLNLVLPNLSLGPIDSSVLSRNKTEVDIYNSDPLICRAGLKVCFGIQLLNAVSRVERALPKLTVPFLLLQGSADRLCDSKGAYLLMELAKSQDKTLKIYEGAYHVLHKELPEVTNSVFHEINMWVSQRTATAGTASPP
In words: Inhibition of human recombinant MGL using 2-oleoylglycerol at 100 uM by competitive hydrolysis assay.

Series [3] has as its target T2, Monoglyceride lipase (Homo sapiens). In words: Inhibition of human recombinant MGL using 2-oleoylglycerol at 1 uM by competitive hydrolysis assay.
Series [4] deals with T3, Monoglyceride lipase (Homo sapiens, UniProt Q99685).
T3 sequence (Q99685 whole entry): T2 sequence (whole entry)
In words: Inhibition of human recombinant MGL using 2-oleoylglycerol by competitive hydrolysis assay. The essentials:
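Compounds were added in DMSO, with DMSO as control, plus [3H]-2-oleoylglycerol at 2 μM final, 37 °C for 10 min. Ice-cold chloroform/methanol (1:1) quench, and the methanol/buffer phase was counted by LSC with the blank subtracted. Results are means of three independent assays.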

Substrate in series [5]: C=CCCC(=O)N1C[C@@H]([C@@H](C)OC(=O)CCCc2ccccc2)C1=O
In words: Hydrolytic activity of human recombinant FAAH at 15 nM by liquid scintillation counting.

Substrate in series [6]: C=CCCC(=O)N1C[C@@H]([C@@H](C)OC(=O)CCCc2ccccc2)C1=O
In words: Hydrolytic activity of human recombinant FAAH at 45 nM by liquid scintillation counting.

For the molecule `C[C@@H](OC(=O)CCc1ccccc1)[C@@H]1CN(C(=O)CCCc2ccccc2)C1=O`, in series [1], the half-maximal inhibitory concentration (IC50) is 57 nM. In addition, the inhibition in series [2] came out at 54%.
Consider `C[C@@H](OC(=O)CCCc1ccccc1)[C@@H]1CN(C(=O)CCCc2ccccc2)C1=O`, for which the inhibition in series [3] was found to be 0%; in series [2], 100%. Moreover, in series [1], the half-maximal inhibitory concentration (IC50) came to 30 nM.
In the case of `C[C@@H](OC(=O)CCCCc1ccccc1)[C@@H]1CN(C(=O)CCCc2ccccc2)C1=O`, the IC50 in series [1] was found to be 45 nM. The inhibition in series [2] was determined as 59%.
Regarding `C[C@@H](OC(=O)CCCCc1ccccc1)[C@@H]1CN(C(=O)CCc2ccccc2)C1=O`, the values for the inhibition in series [3] and in series [2] were 0% and 100%, respectively. The IC50 in series [1] was determined as 91 nM.
For the molecule `C[C@@H](OC(=O)Cc1ccc(-c2ccccc2)cc1)[C@@H]1CN(C(=O)CCCc2ccccc2)C1=O`, the IC50 in series [1] came out at 32 nM. Further, the inhibition in series [2] was 0%.
With `CC(=O)O[C@@H]1[C@@H]([C@@H](C)OC(=O)CCc2ccccc2)C(=O)N1C(=O)CCc1ccccc1`, the inhibition in series [3] came out at 0%; in series [2] it was 100%. Also, the IC50 in series [1] was found to be 2020 nM.
Take `CC(=O)O[C@@H]1[C@@H]([C@@H](C)O)C(=O)N1C(=O)CCCc1ccccc1`: in series [1], the concentration for half-maximal inhibition (IC50) was determined as 183000 nM. The inhibition in series [2] was 61%.
Consider `CC(=O)O[C@@H]1[C@@H]([C@@H](C)OC(=O)CCCc2ccccc2)C(=O)N1C(=O)CCc1ccccc1`, for which the inhibition in series [3] was determined as 0%; in series [2] it was 100%. In series [1], the IC50 was determined as 960 nM.
For `C=CCCC(=O)N1C[C@@H]([C@@H](C)OC(=O)Cc2ccc(-c3ccccc3)cc2)C1=O`, the IC50 in series [1] came out at 12 nM; in series [4] (read-out: IC50) it was 1840 nM. Also, the inhibition in series [2] was 91%.
As to `CC(=O)O[C@@H]1[C@@H]([C@@H](C)OC(=O)CCCc2ccccc2)C(=O)N1C(=O)CCCc1ccccc1`, the results for the inhibition in series [3] and in series [2] were 0% and 100%, respectively. For the same molecule, in series [1], the half-inhibitory concentration (IC50) came to 3120 nM.
Consider `C[C@@H](O)[C@@H]1CN(C(=O)CCc2ccccc2)C1=O`, for which the IC50 in series [1] was determined as 409000 nM. The inhibition in series [2] came to 8%.
The like results for `CC(=O)O[C@@H]1[C@@H]([C@@H](C)O)C(=O)N1C(=O)CCc1ccccc1` were, in that order, 224000 nM and 48%.
In the case of `C=CCCCC(=O)N1C[C@@H]([C@@H](C)OC(=O)CCCc2ccccc2)C1=O`, the results for the IC50 in series [1] and in series [4] (read-out: IC50) were 10 nM and 8510 nM, respectively. Besides, in series [2], the inhibition is 85%.
As to `CC(=O)O[C@@H]1[C@@H]([C@@H](C)OC(=O)CCc2ccccc2)C(=O)N1C(=O)CCCc1ccccc1`, the inhibition in series [3] came to 0%; in series [2], 100%. In series [1], the IC50 stood at 5120 nM.
As for `C=CCCCC(=O)N1C[C@@H]([C@@H](C)OC(=O)Cc2ccc(-c3ccccc3)cc2)C1=O`, the figures for the half-maximal inhibitory concentration (IC50) in series [1] and in series [4] (read-out: IC50) were 14 nM and 14600 nM, respectively. In addition, the inhibition in series [2] was determined as 67%.
Turning to `C=CCCC(=O)O[C@H](C)[C@@H]1CN(C(=O)CCC=C)C1=O`, the IC50 in series [1] stood at 98 nM; in series [4] (read-out: IC50), 23300 nM. Also, the inhibition in series [2] stood at 99%.
Consider `C=CCCC(=O)N1C(=O)[C@H]([C@@H](C)O)[C@H]1OC(C)=O`, for which the IC50 in series [1] worked out at 537000 nM. For the same molecule, the inhibition in series [2] turned out to be 16%.
For `C[C@@H](OC(=O)CCc1ccccc1)[C@@H]1CN(C(=O)CCc2ccccc2)C1=O`, the inhibition in series [3] amounted to 0%; in series [2], 100%. In addition, the IC50 in series [1] stood at 157 nM.
As to `C[C@@H](OC(=O)Cc1ccc(-c2ccccc2)cc1)[C@@H]1CNC1=O`, in series [1], the IC50 worked out at 6500 nM. Further, the inhibition in series [2] came to 16%.
Regarding `C[C@@H](OC(=O)CCCc1ccccc1)[C@@H]1CN(C(=O)CCc2ccccc2)C1=O`, the inhibition in series [3] stood at 0%; in series [2], 100%. For the same molecule, the IC50 in series [1] worked out at 49 nM.
Consider `C=CCCC(=O)O[C@H](C)[C@H]1C(=O)N(C(=O)CCC=C)[C@@H]1OC(C)=O`, for which the inhibition in series [3] was 33%; in series [2], 99%. Besides, the IC50 is 1900 nM in series [1] and 133000 nM in series [4] (read-out: IC50).
With `CC(=O)O[C@@H]1[C@@H]([C@@H](C)OC(=O)Cc2ccc(-c3ccccc3)cc2)C(=O)N1C(=O)CCCc1ccccc1`, the inhibition in series [3] came to 0%; in series [2], 100%. For the same molecule, the IC50 in series [1] came out at 708 nM.
On to `C[C@@H](OC(=O)Cc1ccc(-c2ccccc2)cc1)[C@@H]1CN(C(=O)CCc2ccccc2)C1=O`, for which the concentration for half-maximal inhibition (IC50) in series [1] was 50 nM. The inhibition in series [2] is 31%.
In the same order, the values of `CC(=O)O[C@@H]1[C@@H]([C@@H](C)OC(=O)Cc2ccc(-c3ccccc3)cc2)C(=O)N1C(=O)CCc1ccccc1` are 826 nM and 66%.
Consider `C=CCCC(=O)N1C[C@@H]([C@@H](C)OC(=O)CCCc2ccccc2)C1=O`, for which the 50% inhibitory concentration (IC50) was 5 nM in series [1] and 4060 nM in series [4] (read-out: IC50). In addition, in series [2], the inhibition is 89%.
`C=CCCC(=O)N1C[C@@H]([C@@H](C)O)C1=O`: the inhibition is 8% in series [3] and 89% in series [2]. For the same molecule, in series [1], the IC50 stood at 7900 nM.
With `C=CCCCC(=O)O[C@H](C)[C@@H]1CN(C(=O)CCC=C)C1=O`, the IC50 in series [1] stood at 32 nM; in series [4], 4720 nM; in series [4] (read-out: IC50), 4720 nM. The inhibition in series [2] stood at 8%.
Turning to `C[C@@H](OC(=O)Cc1ccc(-c2ccccc2)cc1)[C@@H]1CN(C(=O)CCCCc2ccccc2)C1=O`, the IC50 in series [1] amounted to 236 nM. Moreover, in series [2], the inhibition is 25%.
As to `C[C@@H](OC(=O)CCCc1ccccc1)[C@@H]1CN(C(=O)CCCCc2ccccc2)C1=O`, the concentration for half-maximal inhibition (IC50) in series [1] was 449 nM. For the same molecule, the inhibition in series [2] turned out to be 39%.

B1: Fatty-acid amide hydrolase 1 (Homo sapiens), O00519 (protein)
chain: T1 sequence (O00519 whole entry)
As for B1, the Vmax in series [5] came to 12.8 nmol/min/mg; in series [6], 11.9 nmol/min/mg.
